The record followed here is ChEMBL document CHEMBL4622976, “Development of pH/Glutathione-Responsive Theranostic Agents Activated by Glutathione S-Transferase π for Human Colon Cancer” (J Med Chem, 2020).

The pIC50 is the IC50 on a negative log10 scale, so that one unit is a factor of ten.

pIC50: −log10 of the molar value.

Data set [1] is described as follows: Antiproliferative activity against rat 9L-2 cells by MTT assay. The data set is classed as functional, cell-based. The method in brief:
(§1)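 MTT assay. Cells were grown in DMEM/RPMI 1640 with 10% FBS, penicillin and streptomycin at 37 °C under 5% CO2. After a PBS wash, cells got 0.5 mg/mL MTT for 3 h at 37 °C. Formazan was dissolved in DMSO and absorbance read at 570 nm. Inhibition was expressed as a percentage and IC50 calculated. Means ± SD come from three separate experiments.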

The nature of data set [2]: Drug metabolism assessed as GSTpi (unknown origin) mediated compound fluorescence activation at 1 uM in presence of 50 uM H2O2 by HPLC analysis. The data set is classed as ADME. The following applies: human.
The nature of data set [3]: Drug uptake in lysosome of human HT-29 cells at 1 uM incubated for 60 mins by Lyso-tracker based confocal fluorescence microscopy. It counts as ADME, subcellular. The following applies: ht-29, 1 h. In short, it runs like this:
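HT29 and CCD841 cells were seeded at 2×10^5 in glass-bottom dishes. They were co-incubated in DMEM with compound (1 µM) and LysoTracker Red DND-99 (1 µM). Confocal imaging used a 40× water objective. Compound channel: 405 nm laser, 480–530 nm filter. LysoTracker channel: 561 nm laser, 580–630 nm filter.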

The nature of data set [4]: Toxicity in ICR mouse assessed as induction of animal death at 240 to 585.9 mg/kg, ip measured after 4 hrs. The data set is classed as organism-based. As to conditions: in vivo; call rule not given here. The method in brief:
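Female ICR mice, randomised, n = 10 per group. Single intraperitoneal dose of 240.0, 300.0, 375.0, 468.8 or 585.9 mg/kg, or vehicle. Deaths recorded at 1 h, 4 h, days 1–4 and days 5–14. Body weight, drinking, eating and activity observed over 14 days. Survival percentage taken on day 14; LD50 derived from the dose–mortality data.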

Data set [5] can be described thus: Cytotoxicity against human CCD-841 cells by MTT assay. The data set is classed as cell-based. In short, it runs like this:
as §1

The nature of data set [6]: Drug metabolism assessed as GSTpi (unknown origin) mediated compound fluorescence activation at 1 uM in presence of 100 uM arginine by HPLC analysis. It counts as ADME. As to conditions: human. In short, it runs like this:
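Selectivity test: compound (1 µM) with catalytic GSTπ and each analyte in water with 1% (v/v) DMSO at pH 4.0, 37 °C for 0.5 h. Analytes were cations at 1 mM; amino acids, vitamin C, Na2S and GSH at 100 µM. Readout was fluorescence emission spectra (excitation 440 nm, recorded 450–650 nm).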

Data set [7] can be described thus: Toxicity in BALB/c mouse xenografted with human hT-29 cells assessed as effect on body mass at 20 to 40 mg/kg, ip dosed every day for 21 days. It counts as organism-based. As to conditions: in vivo, 504 h. The method in brief:
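Female BALB/c nude mice, 5-6 weeks old, inoculated subcutaneously with 1×10^6 HT29 cells. At tumor volume 100 mm³, animals randomized to compound or saline, given intraperitoneally every day for 21 days. Body weight recorded every three days; animals euthanized at 20% weight loss. Tumor volume = ½(L×W²) from caliper measurements; tumors excised and weighed at the end.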
In general terms: In xenograft studies the graft and the host belong to different species.

Data set [8] in a line: Drug metabolism assessed as GSTalpha (unknown origin) mediated 1-(3,4,5-trimethoxyphenyl)-9H-pyrido[3,4-b]indol-3-amine formation at 40 uM in presence of 0.8 mM GSH by HPLC analysis. The following applies: human. It counts as ADME. In short, it runs like this: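 HPLC measurement of amine release after incubating compound (40 µM) with GSH (0.8 mM) and GSTπ or GSTα at 0.03 µg/ml.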

Data set [9] has as its system HT-29. In words: Antiproliferative activity against human HT-29 cells by MTT assay. The data set is classed as functional, cell-based. In short, it runs like this:
as §1
(Formazan colour is commonly taken as a measure of viable cells.)

In data set [10] the test system is HT-29. In words: Induction of autophagy in human HT-29 cells assessed as increase in LC3-II protein level incubated for 72 hrs by Western blot analysis. It counts as functional, cell-based. In short, it runs like this: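 HT29 cells (1.5×10^5/mL) exposed to compound or vehicle for 72 h, then lysed. Lysates (0.05 mg/lane) run on 12% SDS-PAGE, transferred to nitrocellulose, blocked with 5% non-fat milk and probed for LC3, p62, beclin-1 and β-actin. Bands quantified relative to β-actin, with LC3-II/LC3-I ratio also calculated; means ± SD from three independent assays.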
Background: Immunoblotting shows a protein as a band on a membrane.

The subject of data set [11] is HT-29. In words: Induction of apoptosis in human HT-29 cells assessed as increase in Bax protein level incubated for 72 hrs by Western blot analysis. The data set is classed as functional, cell-based. The method in brief: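 HT29 cells (1.5×10^5/mL) were treated for 72 h and lysed. Lysate (0.05 mg/lane) was run on 12% SDS-PAGE and transferred to nitrocellulose. After blocking in 5% non-fat milk, blots were probed for Bax, Bcl-2, cleaved caspase-3, cleaved PARP, LC3, p62 and beclin-1. Levels were normalised to β-actin, and means ± SD taken from three independent assays.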

For the compound `COc1cc(-c2nc(NC(=O)OCC3=CCCCC3=O)cc3c2[nH]c2ccccc23)cc(OC)c1OC`, the pIC50 in [1] is 5.36; in data set [5], 4.63; in the data set with HT-29 [9] it was 6.04. The Drug metabolism entry in data set [2], in data set [6] and in [8] was “Metabolite_Notdetected” throughout. For the same compound, the Drug uptake entry in [3] is listed as “Active”. The Activity entry in data set [4] was “Non-Toxic”; in [7], “Non-Toxic”; in the data set with HT-29 [10], “Dose-dependent effect”; with HT-29 [11], “Dose-dependent effect”.
